Screening data (PubChem)
Rows were chosen to be rich in hits. Some 2.9% of all compounds tested hit in one or more screens of this group.
NALP1 inh: NALP1 inflammasome inhibitors in reconstituted yeast, colorimetric, S. cerevisiae, triplicate retest; S. cerevisiae NALP1/ASC/caspase-1 growth, X-gal OD620, 72 h; inhibition, % at 10 µM; 0.61% of 280,000 active; in the data active = inhibition mostly above about 24%, no sharp cut-off; inactive = mostly below about 32%
PolyA inh: polyadenylation inhibitors in yeast reporter cells, primary screen, luminescence, S. cerevisiae; S. cerevisiae SKY197-pL101 polyadenylation reporter, beta-gal luminescence; efflux-impaired pdr1/pdr3 knockout yeast; score 100 = 6 SD above DMSO; 0.02% of 300,000 active; activity score, % at 12 µM;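 active = lowest replicate activity score at least 50, where 100 means six control SD above control mean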;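 note: yeast exposed to compound for 9 h at 30 °C; higher score means more reporter readthrough which indicates perturbed polyadenylation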
Mot1-301 SUMO: yeast Mot1-301 growth rescue at high temperature, primary screen, SUMOylation pathway inhibitor project, S. cerevisiae, ATP luminescence, 38.5C; growth rescue, % at 18.8 µM; AID 2716, 2010; 1% of 320,000 active; S. cerevisiae Mot1-301 growth rescue; percent above DMSO median, 100 means doubled;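 active = every valid replicate shows activation above 250% relative to neutral control wells; inactive = the rest, any valid replicate at or below 250%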;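 note: OY570 slx delta 5 strain wells were the positive control but not used for scaling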
VIM-2 inh: VIM-2 metallo-beta-lactamase inhibitors, primary screen, biochemical, epi-absorbance readout, Pseudomonas aeruginosa enzyme. inhibition, % at 5.6 µM. 0.89% of 290,000 active. AID 1527, 2009. purified VIM-2, nitrocefin hydrolysis, epi-absorbance fluorescence;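 active = inhibition above the mean of all tested compounds plus 3 SD, cutoff set per screening run, cut at about 7.5% in these data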;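 note: red hydrolysis product quenches plate fluorescence so inhibitors raise well fluorescence; 0% = enzyme with DMSO and 100% = DMSO without enzyme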
NLRP3 yeast inh: NALP3 inflammasome inhibitors in reconstituted yeast, primary screen, luminescence, uHTS; 0.39% of 330,000 active; inhibition, % at 10 µM; Yeast reconstituted NLRP3/ASC/caspase-1, beta-gal luminescence, 24 h;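 active = inhibition of 50% or more; inactive = inhibition below 50%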;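 note: plate controls were induced DMSO wells for no effect and uninduced yeast grown without galactose for full effect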
IMP-1 inhibitor: IMP-1 metallo-beta-lactamase inhibitors, primary screen, biochemical, epi-absorbance readout, Pseudomonas aeruginosa enzyme | metallo-beta-lactamase IMP-1 (Pseudomonas aeruginosa) | purified IMP-1, nitrocefin hydrolysis, epi-absorbance fluorescence | inhibition, % at 5.6 µM | 0.45% of 290,000 active;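 active = inhibition above the mean plus 3 SD of all compounds in the same screening run, cut at about 4.5% in these data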;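 note: 0% = IMP-1 with DMSO and 100% = DMSO wells lacking enzyme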
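System: purified recombinant IMP-1 beta-lactamase. Medium: Zinc- and detergent-supplemented HEPES buffer, pH 7.1. Compound: one 5.6 µM dose […]. Schedule: 15 min preincubation plus 25 min reaction at 25 °C. Technique: Epi-absorbance fluorescence, 480 nm excitation, 530 nm emission.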
The depositor's hits bear a star; / = no result given.

SMILES	NALP1 inh	PolyA inh	Mot1-301 SUMO	VIM-2 inh	NLRP3 yeast inh	IMP-1 inhibitor
Cn1c(SCC(=O)NCC2CCCO2)ncc(C(=O)Nc2ccccc2)c1=O (stereo not drawn)	/	4	418*	/	15	/
O=C(c1ccccc1C(=O)N1CCN(c2ccccc2F)CC1)N1CCN(c2ccccc2F)CC1	7	4	10	-1	25	-1
Cc1cc(=O)oc(C)c1C(=O)Nc1cccc2nonc12	10	-5	324*	0	8	-1
CCn1c(-c2ccc(F)cc2)n[nH]c1=S	-18	18	-6	-1	5	-4
C=CCc1ccc(OCCCCCN2CCOCC2)c(OC)c1	4	-27	276*	-2	26	-4
COC(=O)c1sc(NC(=O)CSc2n[nH]c(N)n2)c(C(=O)OC)c1C	11	8	-9	10*	18	-3
Cc1csc(NC(=O)c2ccccc2O)n1	26	7	-11	0	11	-3
CCOc1ccc(N2C(=O)C3Sc4[nH]c(=O)sc4C(/C=C/c4ccccc4)C3C2=O)cc1 (stereo not drawn)	20	-14	-19	0	11	8.0*
COc1ccc(N2CCN(C(CNC(=O)C(=O)NCCCn3ccnc3)c3cccnc3)CC2)cc1 (stereo not drawn)	16	15	-7	-4	19	5.6*
O=C(O)C1=C(C(=O)N2CCN(C(=O)c3ccco3)CC2)CCCC1	18	-8	2	3	10	12*
CC(C)CC(=O)/C=C/n1c(=S)oc2ccccc21	24	-2	24	-1	/	-1
CC(C)c1ccc(NC(=O)C2CCN(C(=O)[C@@H]3Cc4ccccc4CN3)CC2)cc1	32*	0	1	1	3	0
COc1ccc(CCN2C(=O)/C(=C\c3ccco3)SC2=S)cc1OC	18	-22	/	1	22	-1
O=C(CSc1cccc[n+]1[O-])Nc1cc2c(cc1Cl)C(=O)c1ccccc1C2=O	55*	-8	-2	-1	/	-1
c1ccc(OCc2nc3ccccc3s2)cc1	14	-19	17	-3	36	-5
O=C(O)CC/C(=C\c1ccc(Cl)c([N+](=O)[O-])c1)c1nc2ccccc2s1	20	-7	/	9.2*	9	0
COCCN(C(=O)c1ccc(N2CCCC2=O)cc1)c1c(N)n(Cc2ccccc2)c(=O)[nH]c1=O	/	/	2	/	15	/
C=CCn1c(-c2ccoc2C)n[nH]c1=S	32	-3	365	-4	20	-6
Cc1ccc(CN2CCNC(=O)C2CC(=O)NC2CCCCCC2)o1 (stereo not drawn)	4	1	347*	-2	7	-2
CCC/C(C#Cc1ccsc1)=C1/c2ccccc2C(=O)N1c1ccccc1	/	/	47	/	-4	/
COc1ccc(C(N)c2nccc3cc(OC)c(OC)cc23)cc1OC (stereo not drawn)	9	-8	58	7.8*	15	2
O=C(CC1NC(=O)NC1=O)Nc1ccc(Cl)cc1 (stereo not drawn)	38*	15	-13	1	16	-2
O=C(NO)c1cc(OCC(F)(F)F)ccc1OCC(F)(F)F	-6	6	-6	12*	-4	-2
Cc1cccc(NS(=O)(=O)c2ccc(C3CCCCC3)cc2)c1	6	-11	792*	-4	4	-3
CN1CCN(C(=O)/C=C/c2ccc(C#N)cc2)CC1	17	-7	-5	0	3	-2
O=C(O)C1C2C=CC(C2)C1C(=O)NCCCN1CCCC1=O (stereo not drawn)	6	8	4	1	15	12*
CCOC(=O)C1(CCCc2ccccc2)CCN(C(=O)CCOC)CC1	2	14	600*	-1	23	-3
